# TAG inh: inhibitors of triacylglycerol accumulation; H9c2 cells, Nile Red lipid (TAG) fluorescence; cells loaded with 200 µM oleic acid; inhibition, % at 12.5 µM; 230,000 tested, 0.66% active;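 active = pattern-corrected inhibition of lipid staining of at least 50% with the nuclear-stain viability signal not falling by more than 50%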;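 also: 0% = DMSO wells and 100% = triacsin C control wells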
# Arr AP2 block: human beta-arrestin and AP2 interaction inhibition; FITC-arrestin peptide / GST-AP2 beads, flow cytometry; AP2 beta2 appendage carries R879A mutation; inhibition, % at 10 µM; AID 504490; 340,000 tested, 0.31% active;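 active = inhibition above a set limit, near 3 SD of compounds lacking own fluorescence, cut at about 54% in these data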;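 also: plate controls were DMSO wells for no effect and 5 µM unlabelled arrestin peptide for full effect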
#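 System: GST-AP2 R879A glutathione beads. Medium: PBS with 0.05% Tween 20 and 0.1% BSA. Also added: FITC-arrestin peptide, 50 nM. Incubation: 12 min plus 1 h, RT. Measured by: high-throughput flow cytometry of beads, ex 488, em 535 nm. Evaluation: percent drop in bead-associated FITC signal.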
# NTR1 agonist: agonists of human neurotensin receptor NTR1; NTR1-U2OS beta-arrestin-GFP spot imaging, agonist mode; activation, % at 20 µM; 330,000 tested, 0.17% active; AID 493036;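 active = activation at or above 40% of the spot to cytoplasm intensity ratio, with at least 20 cells analyzed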;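 also: 0% = DMSO without peptide and 100% = 100 nM NTR1 peptide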
# Lipid droplet: modulators of hepatic lipid droplet formation; AML12 mouse hepatocytes, oleate lipid droplets, BODIPY imaging; inhibition, % at 6.5 µM; 240,000 tested, 0.4% active;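 active = lipid droplet intensity inhibited by at least 50%, with more than 500 cells counted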
#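 Assay system: AML12 hepatocytes (mouse); Probe or stimulus: oleic acid at 100 µM to induce lipid droplet formation; Dosing: compound at 6.5 µM only; Schedule: compound with oleate, overnight; Detection: fluorescence imaging, 20x objective, two fields per well; Measure: % inhibition of lipid droplet signal.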
# GRK2 aptamer HTS: inhibitors of human GRK2 displacing RNA aptamer. bead flow cytometry, FAM-aptamer displacement from GRK2. inhibition of aptamer binding, % at 10 µM. 330,000 tested, 0.59% active;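 active = inhibition of aptamer binding above 40%, roughly 3 SD of noise, on plates passing a quality check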;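 also: median bead fluorescence of bound FAM aptamer so fluorescent compounds give negative values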
# B2AR ag: human beta-2 adrenergic receptor agonism by FAP. response, % (no concentration beside the values). AID 504454. Am2.2-beta2AR cells, FAP receptor internalization, flow cytometry. P07550. 340,000 tested, 0.43% active;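 active = response above a set limit, near 3 SD of response in nonfluorescent compounds, cut at about 42% in these data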
# Target sequence (P07550 whole entry, looked up): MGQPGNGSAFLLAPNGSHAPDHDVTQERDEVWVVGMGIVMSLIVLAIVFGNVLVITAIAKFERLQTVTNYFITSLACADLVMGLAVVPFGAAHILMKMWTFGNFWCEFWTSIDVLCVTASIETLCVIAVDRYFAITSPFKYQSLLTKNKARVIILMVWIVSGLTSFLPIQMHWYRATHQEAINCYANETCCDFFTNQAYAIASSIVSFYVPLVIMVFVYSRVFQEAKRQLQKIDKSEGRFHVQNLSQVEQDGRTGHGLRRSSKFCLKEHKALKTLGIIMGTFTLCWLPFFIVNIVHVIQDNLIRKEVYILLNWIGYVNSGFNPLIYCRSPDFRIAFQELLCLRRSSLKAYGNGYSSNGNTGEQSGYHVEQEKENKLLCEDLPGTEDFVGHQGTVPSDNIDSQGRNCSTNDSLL
# GRK2 CP1: confirmation of human GRK2 inhibitors displacing RNA aptamer | bead-bound GRK2, FAM-aptamer displacement, flow cytometry | 2,000 tested, 4% active | shares compounds with GRK2 aptamer HTS | aptamer displacement, % at 10 µM;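 active = aptamer displacement above 40%, near three times the noise of non-fluorescent compounds, on plates passing quality checks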;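 also: negative values mostly reflect intrinsic compound fluorescence rather than true enhancement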
# FAM quench CP1: aptamer fluorescence quenching in GRK2 counter-screen | AID 504580 | 2,000 tested, under 10 active | shares compounds with GRK2 aptamer HTS | Carboxyfluorescein RNA aptamer on beads, flow cytometry quenching; active compounds read low | fluorescence response (% of DMSO), % at 10 µM;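 active = compounds that quench the bead-bound fluorescent RNA probe, cutting fluorescence to under half of the solvent control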;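 also: counterscreen run without GRK2 so only probe quenching by compound is measured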
# GRK2 CP2: human GRK2 inhibition confirmation, cherry pick 2. bead-bound GRK2, FAM-aptamer displacement, flow cytometry. 360 tested, under 10 active. inhibition of aptamer binding, % at 10 µM. shares compounds with GRK2 aptamer HTS;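 active = inhibition of aptamer binding above 40%, about triple the noise seen with nonglowing compounds, on plates passing quality control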;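 also: negative values mostly come from compounds that fluoresce themselves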
# FAM quench CP2: quenches fluorescent RNA aptamer, GRK2 hit artifact; shares compounds with GRK2 aptamer HTS; carboxyfluorescein RNA aptamer beads, flow cytometry quenching; active compounds read low; fluorescence response vs DMSO, % at 10 µM; 360 tested, under 10 active; AID 588494;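 active = response vs DMSO under 50%, meaning signal dropped by over half, treated as fluorescence quencher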;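 also: labelled aptamer on streptavidin beads without GRK2 as a quench counter-screen; 100% = bead fluorescence of DMSO wells and lower means quenching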
# Starred values were filed as active, the others as inactive; nt = no result given. A selection: hits, their analogues and other compounds. The true share with any hit is near 2%.
SMILES,TAG inh,Arr AP2 block,NTR1 agonist,Lipid droplet,GRK2 aptamer HTS,B2AR ag,GRK2 CP1,FAM quench CP1,others
O=c1[nH]c(CN2CCN(S(=O)(=O)c3ccc(Cl)cc3)CC2)nc2cc(Cl)ccc12,nt,34,7,17,6,3,nt,nt,
COc1ccc2[nH]c3c(c2c1)CCN1C(=O)C(CC(=O)NCCCn2ccnc2)C[C@H](C(=O)N2CCCCC2)[C@@]31CCc1ccccc1 (some centres not stated),-4,9,0,nt,1,12,nt,nt,
CCOC(=O)N1CCN(C(=O)COC(=O)c2ccccc2NCCO)CC1,-10,-2,2,nt,1,5,nt,nt,
Cc1cc(C)cc(C(=O)N2CCN(c3ccccn3)CC2)c1,13,-13,1,3,3,-7,-4,99,
O=C(NN1CCOCC1)c1cc(-c2ccccc2)nc2ccccc12,nt,-8,0,nt,71*,2,1,98,
CSc1cccc(-n2ccc(=O)c(C)c2C)c1,nt,4,2,3,4,-6,nt,nt,
C=CCNC(=O)/C(=C/c1cccc([N+](=O)[O-])c1)NC(=O)c1ccccc1,1,-1,1,1,46*,-5,0,97,
O=C(O)C1CC=CCC1C(=O)Nc1ccc(F)c(F)c1 (configuration not stated),-9,12,2,5,2,5,nt,nt,
COc1ccc(NC(=S)NCc2cccs2)cc1,-9,13,-1,-1,62*,-2,0,110,
CCCn1c(N/N=C(C)\C=C\c2ccccc2)nc2c1c(=O)[nH]c(=O)n2C,nt,nt,1,24,0,nt,nt,nt,
O=C(Nc1cc([N+](=O)[O-])ccc1O)c1cccc(NC(=O)c2ccco2)c1,nt,-11,1,-8,78*,7,1,103,
Fc1cccc(Nc2c3c(nc4ccccc24)CCC3)c1,nt,13,6,-19,0,-6,nt,nt,GRK2 CP2=1;FAM quench CP2=100
Cc1[nH]c(=O)[nH]c(=O)c1S(=O)(=O)Nc1ccc(F)c(Cl)c1,nt,12,1,-6,47*,-3,-3,125,
CCOc1ccccc1C1CC(=O)Nc2cc3c(cc21)OCO3 (configuration not stated),nt,33,-3,nt,3,28,nt,nt,
Cc1cccc(N2CC(C(=O)Nc3ccc(N4CCOCC4)cc3)CC2=O)c1C (configuration not stated),7,6,0,nt,0,-5,nt,nt,
O=C(NNS(=O)(=O)c1ccc([N+](=O)[O-])cc1)C(=O)Nc1cccc(C(=O)O)c1,nt,25,0,-2,69*,5,5,102,
COC(=O)C1CCN(C(=O)C2CC(=O)N(c3ccc(C)c(Cl)c3)C2)CC1 (configuration not stated),7,6,nt,nt,nt,1,nt,nt,
O=c1cc[nH]c2ccc(OC(F)(F)F)cc12,13,4,1,nt,86*,-5,-1,100,
COc1ccc(Br)cc1/C(C)=N/NC1=NCCN1,-14,23,0,-22,0,1,nt,nt,
CCOCCC(=O)Nc1ccc2c(c1)c(=O)n(C)n2Cc1cccc(C(F)(F)F)c1,-4,nt,nt,nt,nt,nt,nt,nt,
CC(=Nc1ccccc1)C1=C(O)CCCC1=O,-10,0,2,-2,35,7,4,97,
Cn1c(C(=O)N2CCCC(C(=O)NCCCSC3CCCCC3)C2)cc2sccc21 (configuration not stated),nt,4,6,nt,25,0,1,96,
c1ccc(-n2cnc3ccccc32)nc1,0,31,2,28,0,-17,nt,nt,
Nc1nonc1-n1nnc(C(=O)N/N=C/c2ccncc2)c1-c1ccccc1,nt,-1,3,-13,1,-8,nt,nt,
